Laboratory results taken from ChEMBL document CHEMBL5120910, “Small-Molecule Gankyrin Inhibition as a Therapeutic Strategy for Breast and Lung Cancer” (J Med Chem, 2022).
Active and inactive are the calls of the source. The rule behind the calls is not given here.

How the values were obtained:
A549 [1] = experiment: Inhibition of gankyrin-proteasome protein-protein interaction in human A549 cells assessed as increase in phosphorylated p53 level at serine 6 residue at 0.04 to 0.33 uM measured after 48 hrs by Western blotting analysis; assay type: cell-based; details: dose 0.04-0.33 µM
Procedure, shortened: (§1)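 Cells in 10 cm dishes treated with varying concentrations (0.5% DMSO final) or DMSO only for 48 h. Lysed in RIPA with protease/phosphatase inhibitors on ice for 60 min. 15 μg protein resolved under reducing conditions, transferred to PVDF, and probed for p53, phospho-p53 S6/S15, Rb, gankyrin and cyclophilin. Detection by HRP-secondary ECL.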

[2] = Cytotoxicity against HEK293 cells assessed as cell growth inhibition measured after 72 hrs by MTT assay; assay type: toxicity, cell-based; details: human
Procedure, shortened: (§2)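 Cells seeded at 2.5 × 10^4 cells/well, allowed 24 h before dosing, then exposed to increasing concentrations (0.5% DMSO final) for 72 h at 37 °C, 5% CO2. MTT added at 1 mg/mL final in complete media for 2 h, formazan dissolved in DMSO, absorbance read at 570 nm. 6–8 repeats per treatment; IC50 from concentration–response fit.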

A549 [3] = experiment: Antitumor activity against human A549 cells tumor spheroids assessed as increase in dead cells by measuring red fluorescence intensity measured at 15 days by EthD-III staining based fluorescence microscopic analysis; assay type: functional, cell-based; details: dose 0.15-5 µM, time 15.0 day, DDE = dose-dependent effect
Procedure, shortened: (§3)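 Live/dead staining of 3D spheroids at day 15 after single-dose treatment: media replaced by kit reagent with calcein AM (live, green) and EthD-III (dead, red), 30 min in dark at room temperature, imaged at 4X by fluorescence microscopy. Mean ± SD, n = 4; unpaired Student's t-test.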

A549 [4] = experiment: Inhibition of gankyrin-proteasome protein-protein interaction in human A549 cells assessed as increase in phosphorylated p53 level at serine 15 residue at 0.04 to 0.33 uM measured after 48 hrs by Western blotting analysis; assay type: cell-based; details: dose 0.04-0.33 µM; procedure, shortened: as §1
[5] = biological target: T1, 26S proteasome non-ATPase regulatory subunit 10 (Homo sapiens) (UniProt O75832); experiment: Binding affinity to gankyrin (unknown origin) expressed in Escherichia coli BL21 (DE3) expression system assessed as decrease in thermal denaturation at 1.5 uM measured at 5 to 90 degreeC by circular dichroism spectropolarimeter analysis
T1 sequence (whole entry): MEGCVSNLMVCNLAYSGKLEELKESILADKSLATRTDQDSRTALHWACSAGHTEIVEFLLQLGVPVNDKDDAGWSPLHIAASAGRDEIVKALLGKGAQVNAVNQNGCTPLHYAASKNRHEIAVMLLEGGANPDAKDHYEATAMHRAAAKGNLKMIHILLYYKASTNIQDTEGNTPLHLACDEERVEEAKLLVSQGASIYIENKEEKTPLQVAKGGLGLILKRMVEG
Procedure, shortened: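 Recombinant His-tagged gankyrin expressed in E. coli BL21(DE3) Codon+RIL (IPTG 1 mM, 25 °C, ~5 h) and purified by Ni2+-IMAC. Thermal denaturation followed by CD at 217 nm over 5–90 °C with compound at 1.5 μM.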

A549 [6] = experiment: Antitumor activity in human A549 cells cultured as 3D spheroids assessed as fold decrease in spheroid volume at 2.5 uM measured up to 15 days by inverted microscopic analysis; assay type: functional; details: time <= 15 day
Procedure, shortened: (§4)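 Spheroids formed from 2000 cells/well in ultra-low attachment U-bottom wells over 3 days, then given a single dose on day 3. Half the media was replenished every 3 days. Transmitted-light images were taken through day 15, and spheroid volume was computed from images and expressed as fold-difference. Mean ± SD, n = 8; unpaired t-test.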

A549 [7] = experiment: Antitumor activity against human A549 cells tumor spheroids assessed as decrease in live cells by measuring green fluorescence intensity measured at 15 days by calcein AM staining based fluorescence microscopic analysis; assay type: functional, cell-based; details: dose 0.15-5 µM, time 15.0 day, DDE = dose-dependent effect; procedure, shortened: as §3
A549 [8] = experiment: Inhibition of gankyrin-proteasome protein-protein interaction in human A549 cells assessed as increase in phosphorylated p53 level at serine 15 residue at 0.12 to 1 uM measured after 48 hrs by Western blotting analysis; assay type: cell-based; details: dose 0.12-1 µM; procedure, shortened: as §1
[9] = biological target: T1, 26S proteasome non-ATPase regulatory subunit 10 (Homo sapiens); experiment: Binding affinity to gankyrin (unknown origin) expressed in Escherichia coli BL21 (DE3) expression system assessed as formation of white precipitation of the compound at 1.5 uM
[10] = Metabolic stability in human liver microsomes assessed as compound remaining preincubated for 10 mins followed by NADPH addition measured after 60 mins by HPLC analysis; assay type: ADME, Microsome; details: read-out: Stability
[11] = biological target: T1, 26S proteasome non-ATPase regulatory subunit 10 (Homo sapiens); experiment: Binding affinity to gankyrin (unknown origin) assessed as change in melting temperature at 300 uM by SYPRO orange staining based thermal shift assay
A549 [12] = experiment: Antiproliferative activity against human A549 cells assessed as cell growth inhibition measured after 72 hrs by MTT assay; assay type: functional, cell-based; details: A549, 72 h; procedure, shortened: as §2
A549 [13] = experiment: Antitumor activity in human A549 cells cultured as 3D spheroids assessed as fold decrease in spheroid volume at 5 uM measured up to 15 days by inverted microscopic analysis; assay type: functional; details: time <= 15 day; procedure, shortened: as §4
MDA-MB-231 [14] = experiment: Antiproliferative activity against human MDA-MB-231 cells assessed as cell growth inhibition measured after 72 hrs by MTT assay; assay type: functional, cell-based; details: MDA-MB-231, 72 h; procedure, shortened: as §2
A549 [15] = experiment: Inhibition of gankyrin-proteasome protein-protein interaction in human A549 cells assessed as increase in phosphorylated p53 level at serine 6 residue at 0.12 to 1 uM measured after 48 hrs by Western blotting analysis; assay type: cell-based; details: dose 0.12-1 µM; procedure, shortened: as §1
A549 [16] = experiment: Inhibition of gankyrin-proteasome protein-protein interaction in human A549 cells assessed as increase in phosphorylated p53 level at serine 6 residue at 0.60 to 5 uM measured after 48 hrs by Western blotting analysis; assay type: cell-based; details: dose 0.6-5 µM; procedure, shortened: as §1
A549 [17] = experiment: Induction of cell cycle arrest in human A549 cells assessed as increase in cell accumulation at G0/G1 phase at 0.3 uM measured after 72 hrs by propidium iodide staining based flow cytometry analysis; assay type: functional
Procedure, shortened: (§5)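 Cells in 10 cm dishes treated for 72 h (0.1% DMSO final; DMSO-only control). Harvested in cold PBS, fixed in 70% ethanol at −20 °C overnight, stained with PI for 40 min at 37 °C, then analysed by flow/imaging cytometry for G0/G1, S and G2/M fractions. Mean ± SD, n = 3.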

[18] = biological target: T1, 26S proteasome non-ATPase regulatory subunit 10 (Homo sapiens); experiment: Binding affinity to gankyrin in human A549 cells assessed as decrease in thermal stability at 0.3 uM incubated for 48 hrs followed by heat treatment at 50 to 65 degreeC by CETSA; assay type: cell-based
Procedure, shortened: (§6)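 CETSA: cells treated with compound for 48 h, then heated across a temperature range. Soluble gankyrin was detected by western blot and melt curves were constructed. Mean ± SD, n = 3.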

A549 [19] = experiment: Antitumor activity in human A549 cells cultured as 3D spheroids assessed as fold decrease in spheroid volume at 0.30 uM measured up to 15 days by inverted microscopic analysis; assay type: functional; details: dose 0.3 µM; time <= 15 day; procedure, shortened: as §4
A549 [20] = experiment: Inhibition of colony formation in human A549 cells at 0.3 uM incubated for 48 hrs followed by replacement of fresh media every alternative day measured after 7 days by crystal violet staining based clonogenic assay relative to control; values are per cent of control; details: A549, 48 h
A549 [21] = experiment: Induction of cell cycle arrest in human A549 cells assessed as decrease in cell accumulation at S phase at 0.3 uM measured after 72 hrs by propidium iodide staining based flow cytometry analysis; assay type: functional; procedure, shortened: as §5
A549 [22] = experiment: Antitumor activity in human A549 cells cultured as 3D spheroids assessed as fold decrease in spheroid volume at 0.15 uM measured up to 15 days by inverted microscopic analysis; assay type: functional; details: time <= 15 day; procedure, shortened: as §4
A549 [23] = experiment: Induction of cell cycle arrest in human A549 cells assessed as decrease in cell accumulation at G2/M phase at 0.3 uM measured after 72 hrs by propidium iodide staining based flow cytometry analysis; assay type: functional; procedure, shortened: as §5
MDA-MB-231 [24] = experiment: Antitumor activity in human MDA-MB-231 cells cultured as 3D spheroids assessed as fold decrease in spheroid volume at 2 uM measured up to 15 days by inverted microscopic analysis; assay type: functional; details: time <= 15 day; procedure, shortened: as §4
HuH-6 [25] = experiment: Inhibition of gankyrin-proteasome protein-protein interaction in human HuH-6 cells assessed as increase in p53 level at 0.12 to 1 uM measured after 48 hrs by Western blotting analysis; assay type: cell-based; details: dose 0.12-1 µM; procedure, shortened: as §1
[26] = Antiproliferative activity against human HuH-6 cells assessed as cell growth inhibition measured after 72 hrs by MTT assay; assay type: functional, cell-based; details: HuH-6, 72 h; procedure, shortened: as §2
MDA-MB-231 [27] = experiment: Antitumor activity in human MDA-MB-231 cells cultured as 3D spheroids assessed as fold decrease in spheroid volume at 1 uM measured up to 15 days by inverted microscopic analysis; assay type: functional; details: time <= 15 day; procedure, shortened: as §4
MDA-MB-231 [28] = experiment: Antitumor activity against human MDA-MB-231 cells tumor spheroids assessed as increase in dead cells by measuring red fluorescence intensity at 1 to 2 uM measured at 15 days by EthD-III staining based fluorescence microscopic analysis; assay type: functional, cell-based; details: dose 1-2 µM, time 15.0 day; procedure, shortened: as §3
MDA-MB-231 [29] = experiment: Antitumor activity against human MDA-MB-231 cells tumor spheroids assessed as decrease in live cells by measuring green fluorescence intensity at 1 to 2 uM measured at 15 days by calcein AM staining based fluorescence microscopic analysis; assay type: functional, cell-based; details: dose 1-2 µM, time 15.0 day; procedure, shortened: as §3
[30] = biological target: T1, 26S proteasome non-ATPase regulatory subunit 10 (Homo sapiens); experiment: Binding affinity to gankyrin in human MDA-MB-231 cells assessed as decrease in thermal stability at 2 uM incubated for 48 hrs followed by heat treatment at 50 to 65 degreeC by CETSA; assay type: cell-based; procedure, shortened: as §6
MDA-MB-231 [31] = experiment: Induction of cell cycle arrest in human MDA-MB-231 cells at 2 uM measured after 72 hrs by propidium iodide staining based flow cytometry analysis
HuH-6 [32] = experiment: Inhibition of gankyrin-proteasome protein-protein interaction in human HuH-6 cells assessed as increase in Rb level at 0.12 to 1 uM measured after 48 hrs by Western blotting analysis; assay type: cell-based; details: dose 0.12-1 µM; procedure, shortened: as §1
MDA-MB-231 [33] = experiment: Induction of cell cycle arrest in human MDA-MB-231 cells assessed as increase in cell accumulation at G0/G1 phase at 2 uM measured after 72 hrs by propidium iodide staining based flow cytometry analysis; assay type: functional; procedure, shortened: as §5
MDA-MB-231 [34] = experiment: Inhibition of colony formation in human MDA-MB-231 cells at 2 uM incubated for 48 hrs followed by replacement of fresh media every alternative day measured after 7 days by crystal violet staining based clonogenic assay relative to control; values are per cent of control; details: MDA-MB-231, 216 h
MDA-MB-231 [35] = experiment: Inhibition of gankyrin-proteasome protein-protein interaction in human MDA-MB-231 cells assessed as increase in Rb level at 0.25 to 2 uM measured after 48 hrs by Western blotting analysis; assay type: cell-based; details: dose 0.25-2 µM; procedure, shortened: as §1

| SMILES | Activity (A549 [1]) | IC50 at 72 h [2] [µM] | Activity (A549 [3]) | Activity (A549 [4]) | Activity [5] | Activity (A549 [7]) | Activity (A549 [8]) | remaining at 1 h [10] [%] | Activity [11] | IC50 (A549 [12]) [µM] | IC50 (MDA-MB-231 [14]) [µM] | Activity (A549 [15]) | Activity (A549 [16]) | other results |
| --- | --- | --- | --- | --- | --- | --- | --- | --- | --- | --- | --- | --- | --- | --- |
| Cc1ccc(NC(=S)CCCn2cc(-c3ccc(C(F)(F)F)cc3)nn2)cc1 | Active | > 100 | Dde | Active | Active | Dde | Active | 73 | Active | 5.5 | 83.2 | Active | Active | fold change (FC) (A549 [6]): 3.3; Activity [9]: Active; fold change (FC) (A549 [13]): 3.5 |
| COC(=O)c1ccc(-c2cn(CCCC(=O)Nc3ccc(-c4ccccc4)cc3)nn2)cc1 | Active | > 100 | Dde | Active | Active | Dde | Active | 87 | Active | 0.33 | > 100 | Active | Active | Activity (A549 [17]): Active; Activity [18]: Active; fold change (FC) (A549 [19]): 2.4; growth, % of control at 0.3 µM (A549 [20]): 44.6%; Activity (A549 [21]): Active; fold change (FC) (A549 [22]): 3.6; Activity (A549 [23]): Active |
| O=C(CCCn1cc(-c2ccc(C(F)(F)F)cc2)nn1)Nc1ccc(-c2ccccc2)cc1 |  | > 100 |  |  | Active |  |  | 60 | Active | 19.1 | 2 |  |  | fold change (FC) (MDA-MB-231 [24]): 3.2; Activity (HuH-6 [25]): Active; IC50 [26]: 1.1 µM; fold change (FC) (MDA-MB-231 [27]): 2.3; Activity (MDA-MB-231 [28]): Active; Activity (MDA-MB-231 [29]): Active; Activity [30]: Active; Activity (MDA-MB-231 [31]): Active; Activity (HuH-6 [32]): Active; Activity (MDA-MB-231 [33]): Active; growth, % of control at 2 µM (MDA-MB-231 [34]): 46.3%; Activity (MDA-MB-231 [35]): Active |
